Compound activity as filed in PubChem BioAssay.
Only some compounds are listed: those with a hit (about 2.7% of all), similar ones and a draw of the others.
MsrA inh = inhibits bovine methionine sulfoxide reductase A | purified bovine MsrA, absorbance read-out | inhibition, % at 15.5 µM | actives 0.75% (n = 360,000) | AID 651718;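 note: 0% = vehicle wells with enzyme and 100% = reference inhibitor wells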
HGIII-sPLA2 inh = Blocks human group III sPLA2 activity; actives 0.56% (n = 370,000); inhibition, % at 12.2 µM; QFRET BODIPY PC-A2 liposome hydrolysis, fluorescence;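 active = inhibition above mean plus 3 SD of compounds lying within the high and low control bounds, cut at about 19% in these data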;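 note: 0% = median of test compound wells and 100% = no enzyme DMSO wells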
NR1D1 modulator = modulators of human Rev-erb alpha DNA binding; Rev-erbα–FITC-DNA binding, fluorescence polarization, 90 min; activity, % at 10 µM; actives 0.79% (n = 370,000);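 active = activity above about 14%, limit read from the data; passing the limit was not always enough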;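 note: 0% = DMSO wells with 35 nM protein and 100% = DMSO wells with 750 nM protein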
bovine MsrA act = bovine methionine sulfoxide reductase A activation | purified bovine MsrA, absorbance read-out | activation, % at 10.6 µM | actives 0.3% (n = 360,000); in the data active = activation above about 7.5%;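 note: 0% = vehicle and 100% = reference activator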
ARFGAP1 inhibitor = inhibitors of rat ARFGAP1 | inhibition, % at 16.5 µM | Q62848 | actives 0.26% (n = 360,000) | Arfgap1-stimulated ARF1 GTP hydrolysis, GDP FP detection;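 active = inhibition above a per-plate limit, mean inhibition of low control wells plus 3 SD, cut at about 25% in these data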;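 note: 0% = DMSO wells with enzyme and 100% = wells lacking Arfgap1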
Target sequence (Q62848 1-136 limits assumed): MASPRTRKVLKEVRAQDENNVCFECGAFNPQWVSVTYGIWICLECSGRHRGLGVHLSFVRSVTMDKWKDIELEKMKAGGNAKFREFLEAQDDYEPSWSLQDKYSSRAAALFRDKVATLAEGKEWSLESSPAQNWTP
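Material: rat Arfgap1 catalytic domain, aa 1-136; also added: human ARF1(Δ1-17)-GTP substrate; compound dosing: one concentration, 16.5 µM, DMSO 1.26%; incubation: GTP hydrolysis reaction 2 h at 25 °C; measured by: Tracer-displacement fluorescence polarization with EDTA stop, 620/688 nm; evaluation: % inhibition from polarization; repeats: one replicate per compound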
ASAP1 inh = ASAP1 ArfGAP inhibition; Q9ULH1; ASAP1-stimulated ARF1 GTP hydrolysis, GDP FP detection; inhibition, % at 16.5 µM; actives 0.19% (n = 360,000); AID 624377; in the data active = inhibition above about 25%;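 note: 0% = vehicle with enzyme and substrate and 100% = no enzyme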
Target sequence (Q9ULH1 325-724 limits assumed): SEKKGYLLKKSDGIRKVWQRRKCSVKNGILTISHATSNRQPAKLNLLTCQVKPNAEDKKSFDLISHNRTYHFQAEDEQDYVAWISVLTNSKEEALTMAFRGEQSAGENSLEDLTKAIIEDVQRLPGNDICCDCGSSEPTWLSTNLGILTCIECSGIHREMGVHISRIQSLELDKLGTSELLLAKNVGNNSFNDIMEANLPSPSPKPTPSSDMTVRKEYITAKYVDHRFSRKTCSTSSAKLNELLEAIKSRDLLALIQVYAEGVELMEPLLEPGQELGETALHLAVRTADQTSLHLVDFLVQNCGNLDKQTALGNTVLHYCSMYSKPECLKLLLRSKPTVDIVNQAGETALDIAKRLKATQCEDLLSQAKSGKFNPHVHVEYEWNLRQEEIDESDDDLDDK
MsrA inh confirm = bovine MsrA inhibition, confirmed; shares compounds with MsrA inh; purified bovine MsrA, absorbance read-out; inhibition, % at 15.5 µM; actives 41% (n = 2,300);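 note: coupled to thioredoxin reductase with NADPH and selenocystamine and DMSO as substrate; 0% = vehicle only and 100% = full effect of reference inhibitor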
Starred values were filed as active, the others as inactive. Cut-off read from the data, not from the text of the source, unless noted: active = inhibition above about 4.5%; inactive = the rest.

`COc1c(C)c2c(c(O)c1C/C=C(\C)CCC(=O)OCCN1CCOCC1)C(=O)OC2` gave NR1D1 modulator 3.9.
For N#CC(C#N)=C1NC(N)=C(C#N)C(c2ccccc2)=C1C#N the results were MsrA inh 7.2*, HGIII-sPLA2 inh -15.4, NR1D1 modulator -5.1, bovine MsrA act -3.6, ARFGAP1 inhibitor 2.1, ASAP1 inh 3.3 and MsrA inh confirm 6.7*.
COc1ccc(C=NNc2nc3c([nH]2)c(=O)n(C)c(=O)n3C)cc1 was read as MsrA inh 5.5*, HGIII-sPLA2 inh 9.4, NR1D1 modulator -6.1, bovine MsrA act -2.7, ARFGAP1 inhibitor -7.0, ASAP1 inh 0.6 and MsrA inh confirm 2.5.
`COc1ccccc1/C=N/NC(=O)C(=O)Nc1ccccc1OC(F)(F)C(F)F` gave MsrA inh 2.3, HGIII-sPLA2 inh 10.7, NR1D1 modulator 6.5, bovine MsrA act -2.8, ARFGAP1 inhibitor -13.9 and ASAP1 inh -3.4.
C[N+](C)(C)CCN1C(=O)c2ccccc2C1=O was read as MsrA inh -0.7, HGIII-sPLA2 inh 1.9, NR1D1 modulator -1.7, bovine MsrA act -0.8, ARFGAP1 inhibitor -5.6 and ASAP1 inh 11.0.
For O=C(OCc1ccccc1)[C@H](Cc1ccccc1)NC(=O)[C@@H]1CC=C[C@@H]2CCN(Cc3ccc(Cl)cc3)C(=O)[C@@H]21 the results were HGIII-sPLA2 inh -10.2 and NR1D1 modulator -1.2.
O=C(N/N=C/C(Cl)=C/c1ccc([N+](=O)[O-])cc1)C(=O)Nc1ccccc1C(=O)O was read as MsrA inh 7.5*, HGIII-sPLA2 inh -3.8, NR1D1 modulator -5.7, bovine MsrA act -3.9, ARFGAP1 inhibitor -14.2, ASAP1 inh -8.1 and MsrA inh confirm 3.5.
For CCOC(=O)CCSc1nc(C)cc(C(F)(F)F)c1C#N the results were MsrA inh 0.2, HGIII-sPLA2 inh 1.1, NR1D1 modulator 3.0, bovine MsrA act -0.7, ARFGAP1 inhibitor 3.4 and ASAP1 inh -9.0.
Screening CCc1ccc(-n2c(O)cnc2Nc2nc(C)cc(C)n2)cc1 returned MsrA inh 9.5*, HGIII-sPLA2 inh 10.3, NR1D1 modulator 0.0, bovine MsrA act -8.2, ARFGAP1 inhibitor 15.3, ASAP1 inh 8.2 and MsrA inh confirm 7.0*.
Screening COc1ccc2c(c1OC)C(=O)OC2CC(=O)c1ccc(N(C)C)cc1 (centres undefined) returned MsrA inh 4.7*, HGIII-sPLA2 inh 10.0, NR1D1 modulator -0.5, bovine MsrA act -3.1, ARFGAP1 inhibitor -4.4, ASAP1 inh 0.6 and MsrA inh confirm 4.6*.
For O=C(N/N=C/c1cccs1)c1ccc(NC(=O)c2ccccc2Cl)cc1 the results were MsrA inh 4.8*, HGIII-sPLA2 inh -2.3, NR1D1 modulator 1.8, bovine MsrA act -4.0, ARFGAP1 inhibitor -1.6, ASAP1 inh -8.9 and MsrA inh confirm 4.0.
Screening CC(CCN1CCC(C(O)(c2ccccc2)c2ccccc2)CC1)Oc1cccc(Cl)c1 (centres undefined) returned HGIII-sPLA2 inh -13.7 and NR1D1 modulator 7.1.
`CC1(C)Cc2c(sc(NC(=O)c3ccco3)c2C(=O)O)CO1` gave MsrA inh 4.7*, HGIII-sPLA2 inh 14.8, NR1D1 modulator 1.6, bovine MsrA act -3.1, ARFGAP1 inhibitor 7.5, ASAP1 inh -21.4 and MsrA inh confirm 2.8.
For CCOc1ccc(/C=C(\C)C(=O)c2c(C)cc(C)[nH]c2=O)cc1 the results were MsrA inh 6.2*, HGIII-sPLA2 inh 7.0, NR1D1 modulator 5.6, bovine MsrA act -4.2, ARFGAP1 inhibitor 18.9, ASAP1 inh 5.1 and MsrA inh confirm 3.3.
Screening CN(CCCOC(=O)CC1C=CCC1)C1CN(Cc2cn(Cc3ccccc3Cl)nn2)S(=O)(=O)C1 (centres undefined) returned HGIII-sPLA2 inh -1.1 and NR1D1 modulator 2.6.
Screening CCN(C[C@H]1[C@@H](c2ccc(C3=CCCC3)cc2)[C@H](CO)N1c1nc(C)c(C)s1)S(=O)(=O)c1ccccc1[N+](=O)[O-] returned HGIII-sPLA2 inh 6.0 and NR1D1 modulator -1.4.
`O=c1ccn(Cc2ccccc2)c2ccccc12` gave MsrA inh 0.8, HGIII-sPLA2 inh 1.4, NR1D1 modulator 3.0, bovine MsrA act -3.8, ARFGAP1 inhibitor -4.3 and ASAP1 inh -1.2.
For Cc1ccc(C)n1-n1c(C)nc2scc(-c3cccs3)c2c1=O the results were MsrA inh 29.1*, HGIII-sPLA2 inh -10.3, NR1D1 modulator 2.1, bovine MsrA act -1.9, ARFGAP1 inhibitor 0.0, ASAP1 inh -1.9 and MsrA inh confirm 25.0*.
CC(=O)c1ccc(N2CCN(C(=O)CCCc3nc4ccccc4s3)CC2)cc1 was read as MsrA inh 5.7*, HGIII-sPLA2 inh -3.6, NR1D1 modulator 5.9, bovine MsrA act -9.6, ARFGAP1 inhibitor -7.4, ASAP1 inh 11.6 and MsrA inh confirm 2.6.
COc1ccc(-c2cc(C(F)(F)F)nc(SCC(=O)NCc3ccco3)n2)cc1OC was read as MsrA inh 2.1, HGIII-sPLA2 inh -1.3, NR1D1 modulator 11.1, bovine MsrA act -5.4, ARFGAP1 inhibitor 4.2 and ASAP1 inh 9.4.
CCOC(=O)N1CCN(C(=O)C[C@H]2C(=O)N(CCCOC)C3=CCCC[C@@]32C(=O)OCC)CC1 was read as HGIII-sPLA2 inh 7.0 and NR1D1 modulator 0.2.
Screening Cc1cc(NS(=O)(=O)c2ccc(NC(=O)c3cnc4scc(C)n4c3=O)cc2)nc(C)n1 returned MsrA inh 6.8*, HGIII-sPLA2 inh 4.3, NR1D1 modulator 2.7, bovine MsrA act -6.3, ARFGAP1 inhibitor -0.1, ASAP1 inh 10.4 and MsrA inh confirm 4.3.
`O=[N+]([O-])c1c(Nc2ccccc2O)cc(N2CCOCC2)c2nonc12` gave MsrA inh 18.0*, HGIII-sPLA2 inh -28.2, NR1D1 modulator 2.5, bovine MsrA act -5.6, ARFGAP1 inhibitor 1.7, ASAP1 inh 5.7 and MsrA inh confirm 24.3*.
For O=[N+]([O-])c1cc([N+](=O)[O-])c2n[nH]c(-c3ccccc3)c2c1 the results were MsrA inh 5.2*, HGIII-sPLA2 inh 4.1, NR1D1 modulator 2.7, bovine MsrA act -1.8, ARFGAP1 inhibitor 5.9, ASAP1 inh 21.8 and MsrA inh confirm 4.5.
For COc1cc(/C=N/n2c(COc3ccccc3)n[nH]c2=S)cc(Br)c1O the results were MsrA inh 3.7, HGIII-sPLA2 inh 7.0, NR1D1 modulator -7.3, bovine MsrA act -1.1, ARFGAP1 inhibitor 6.4 and ASAP1 inh -0.3.
`COc1cc(/C=C/C2=NNC(=O)CC2)cc(OC)c1OC` gave MsrA inh 8.2*, HGIII-sPLA2 inh 11.3, NR1D1 modulator -5.7, bovine MsrA act -4.9, ARFGAP1 inhibitor 7.6, ASAP1 inh -18.3 and MsrA inh confirm 3.0.
COc1cc(OC)cc(-c2c(-c3ccc(C(C)=O)cc3)c3cc(-c4cccc5[nH]ccc45)ccc3n2C)c1 was read as MsrA inh 2.9, HGIII-sPLA2 inh 11.2, NR1D1 modulator 3.2, bovine MsrA act -4.3, ARFGAP1 inhibitor 4.5 and ASAP1 inh 18.8.
